Data as given in ChEMBL document CHEMBL4184298, “Development of Potent Inhibitors of Receptor Tyrosine Kinases by Ligand-Based Drug Design and Target-Biased Phenotypic Screening” (J Med Chem, 2018).
Calls of active or inactive are those of the source. The rule behind the calls is not given here.

What was measured:
[1] = organism: Mus musculus; test: (§1) Antiproliferative activity against mouse AXL-positive Breast cancer cells after 5 days by PrestoBlue assay; type: functional
Summary of the method: (§2)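 Cell proliferation: AXL+ cells were exposed to 8-point half-log dilutions (0.03–100 μM). Viability was read with PrestoBlue reagent on day 5.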

[2] = target: Vascular endothelial growth factor receptor 2 (Homo sapiens, UniProt P35968); test: Inhibition of wild-type human partial length VEGFR2 (R787 to P1253 residues) expressed in mammalian expression system using poly [Glu, Try] 4:1 as substrate in presence of [gamma-33P]ATP
Sequence of Vascular endothelial growth factor receptor 2 (P35968 whole entry, the tested form may be a part): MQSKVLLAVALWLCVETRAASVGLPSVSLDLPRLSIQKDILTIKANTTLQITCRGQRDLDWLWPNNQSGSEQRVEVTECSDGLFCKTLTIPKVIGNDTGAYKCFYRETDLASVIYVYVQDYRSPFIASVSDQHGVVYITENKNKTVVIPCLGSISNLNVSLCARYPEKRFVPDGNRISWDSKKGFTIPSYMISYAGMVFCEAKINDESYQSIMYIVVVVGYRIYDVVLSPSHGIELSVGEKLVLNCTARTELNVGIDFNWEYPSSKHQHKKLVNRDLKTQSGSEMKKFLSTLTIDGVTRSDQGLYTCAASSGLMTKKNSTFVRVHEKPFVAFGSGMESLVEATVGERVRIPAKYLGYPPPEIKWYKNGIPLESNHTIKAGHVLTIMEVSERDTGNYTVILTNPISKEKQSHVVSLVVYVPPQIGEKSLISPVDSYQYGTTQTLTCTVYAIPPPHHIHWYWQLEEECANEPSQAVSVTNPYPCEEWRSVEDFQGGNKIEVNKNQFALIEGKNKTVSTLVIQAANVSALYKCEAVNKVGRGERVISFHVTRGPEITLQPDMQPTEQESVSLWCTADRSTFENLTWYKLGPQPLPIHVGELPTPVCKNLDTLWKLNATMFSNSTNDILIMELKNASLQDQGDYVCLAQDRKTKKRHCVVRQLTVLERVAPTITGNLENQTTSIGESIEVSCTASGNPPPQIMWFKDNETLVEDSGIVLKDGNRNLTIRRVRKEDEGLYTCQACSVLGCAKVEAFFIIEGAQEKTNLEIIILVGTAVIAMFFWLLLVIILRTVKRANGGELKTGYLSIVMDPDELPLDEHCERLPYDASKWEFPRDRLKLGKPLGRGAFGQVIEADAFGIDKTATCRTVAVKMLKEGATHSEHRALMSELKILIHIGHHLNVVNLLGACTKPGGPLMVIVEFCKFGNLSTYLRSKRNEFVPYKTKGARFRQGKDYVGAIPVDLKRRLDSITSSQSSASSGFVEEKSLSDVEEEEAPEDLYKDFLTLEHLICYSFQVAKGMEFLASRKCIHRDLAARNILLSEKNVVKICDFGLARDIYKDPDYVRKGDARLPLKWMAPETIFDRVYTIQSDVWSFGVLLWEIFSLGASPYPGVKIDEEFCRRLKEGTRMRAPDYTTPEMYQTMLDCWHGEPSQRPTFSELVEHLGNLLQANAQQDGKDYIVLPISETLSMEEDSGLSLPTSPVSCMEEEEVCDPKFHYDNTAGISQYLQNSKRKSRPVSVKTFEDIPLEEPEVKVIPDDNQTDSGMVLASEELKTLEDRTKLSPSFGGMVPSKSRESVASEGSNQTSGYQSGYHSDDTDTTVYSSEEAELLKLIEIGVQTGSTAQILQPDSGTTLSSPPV

[3] = target: Mast/stem cell growth factor receptor Kit (Homo sapiens, UniProt P10721); test: Inhibition of wild-type human partial length KIT (I571 to D952 residues) expressed in bacterial expression system using poly [Glu, Try] 4:1 as substrate in presence of [gamma-33P]ATP
Sequence of Mast/stem cell growth factor receptor Kit (P10721 whole entry, the tested form may be a part): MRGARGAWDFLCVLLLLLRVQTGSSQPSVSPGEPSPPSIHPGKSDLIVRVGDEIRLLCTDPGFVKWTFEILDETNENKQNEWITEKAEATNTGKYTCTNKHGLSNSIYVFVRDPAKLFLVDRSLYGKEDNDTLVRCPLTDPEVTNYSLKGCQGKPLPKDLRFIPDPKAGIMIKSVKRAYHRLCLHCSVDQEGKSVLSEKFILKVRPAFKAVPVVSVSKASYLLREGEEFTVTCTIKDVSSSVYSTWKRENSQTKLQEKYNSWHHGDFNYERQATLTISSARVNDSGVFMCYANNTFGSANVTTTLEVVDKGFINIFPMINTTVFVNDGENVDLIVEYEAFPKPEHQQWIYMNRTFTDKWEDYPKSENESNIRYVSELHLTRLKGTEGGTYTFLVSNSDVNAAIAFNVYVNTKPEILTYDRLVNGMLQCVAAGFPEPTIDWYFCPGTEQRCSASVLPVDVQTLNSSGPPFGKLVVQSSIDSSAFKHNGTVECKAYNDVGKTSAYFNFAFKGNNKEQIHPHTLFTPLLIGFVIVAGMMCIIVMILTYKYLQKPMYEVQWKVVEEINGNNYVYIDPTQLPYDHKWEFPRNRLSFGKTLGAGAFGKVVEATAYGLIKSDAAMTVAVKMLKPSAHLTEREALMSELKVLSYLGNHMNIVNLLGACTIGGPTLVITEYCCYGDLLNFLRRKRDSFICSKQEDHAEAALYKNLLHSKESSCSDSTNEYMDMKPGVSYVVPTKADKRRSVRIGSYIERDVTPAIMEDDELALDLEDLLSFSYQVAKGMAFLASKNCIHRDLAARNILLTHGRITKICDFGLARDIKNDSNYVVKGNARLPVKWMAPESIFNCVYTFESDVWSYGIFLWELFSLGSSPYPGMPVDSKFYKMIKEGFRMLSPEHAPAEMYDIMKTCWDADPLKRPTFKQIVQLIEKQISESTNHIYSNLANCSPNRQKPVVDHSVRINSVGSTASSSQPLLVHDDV
Summary of the method: (§3)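 Radiometric assay on recombinant kinase: ³³P incorporation into the kinase substrate was measured and activity was expressed relative to a DMSO control.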

[4] = target: T1, Tyrosine-protein kinase receptor UFO (Homo sapiens, UniProt P30530); test: Inhibition of wild-type human partial length AXL (R497 to Y821 residues) expressed in bacterial expression system using poly [Glu, Try] 4:1 as substrate in presence of [gamma-33P]ATP
T1 sequence (P30530 whole entry): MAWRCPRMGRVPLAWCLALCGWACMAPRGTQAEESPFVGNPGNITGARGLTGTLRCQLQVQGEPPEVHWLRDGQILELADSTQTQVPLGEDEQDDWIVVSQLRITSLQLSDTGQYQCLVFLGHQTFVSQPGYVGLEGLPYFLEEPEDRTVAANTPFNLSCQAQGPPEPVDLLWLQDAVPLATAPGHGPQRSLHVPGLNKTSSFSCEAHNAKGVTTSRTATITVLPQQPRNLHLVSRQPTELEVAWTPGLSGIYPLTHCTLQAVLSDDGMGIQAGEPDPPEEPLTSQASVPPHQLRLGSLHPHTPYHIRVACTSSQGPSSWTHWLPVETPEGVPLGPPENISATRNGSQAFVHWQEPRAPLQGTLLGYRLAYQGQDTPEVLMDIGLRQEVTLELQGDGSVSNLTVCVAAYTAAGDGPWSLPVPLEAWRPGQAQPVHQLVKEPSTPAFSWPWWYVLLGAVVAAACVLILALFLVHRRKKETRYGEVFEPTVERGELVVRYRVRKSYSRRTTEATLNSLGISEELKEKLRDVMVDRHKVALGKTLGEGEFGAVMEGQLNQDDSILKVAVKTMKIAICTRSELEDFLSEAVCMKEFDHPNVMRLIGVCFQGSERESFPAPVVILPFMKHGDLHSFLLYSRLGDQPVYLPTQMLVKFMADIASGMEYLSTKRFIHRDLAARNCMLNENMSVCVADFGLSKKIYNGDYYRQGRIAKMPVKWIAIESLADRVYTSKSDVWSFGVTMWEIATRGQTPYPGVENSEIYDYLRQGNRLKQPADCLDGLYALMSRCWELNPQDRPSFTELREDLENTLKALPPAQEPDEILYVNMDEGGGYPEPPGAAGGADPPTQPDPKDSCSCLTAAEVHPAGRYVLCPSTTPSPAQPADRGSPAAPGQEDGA

[5] = target: T2, Tyrosine-protein kinase Mer (Homo sapiens, UniProt Q12866); test: Inhibition of wild-type human partial length MER (R557 to L884 residues) expressed in bacterial expression system using poly [Glu, Try] 4:1 as substrate in presence of [gamma-33P]ATP
T2 sequence (Q12866 whole entry): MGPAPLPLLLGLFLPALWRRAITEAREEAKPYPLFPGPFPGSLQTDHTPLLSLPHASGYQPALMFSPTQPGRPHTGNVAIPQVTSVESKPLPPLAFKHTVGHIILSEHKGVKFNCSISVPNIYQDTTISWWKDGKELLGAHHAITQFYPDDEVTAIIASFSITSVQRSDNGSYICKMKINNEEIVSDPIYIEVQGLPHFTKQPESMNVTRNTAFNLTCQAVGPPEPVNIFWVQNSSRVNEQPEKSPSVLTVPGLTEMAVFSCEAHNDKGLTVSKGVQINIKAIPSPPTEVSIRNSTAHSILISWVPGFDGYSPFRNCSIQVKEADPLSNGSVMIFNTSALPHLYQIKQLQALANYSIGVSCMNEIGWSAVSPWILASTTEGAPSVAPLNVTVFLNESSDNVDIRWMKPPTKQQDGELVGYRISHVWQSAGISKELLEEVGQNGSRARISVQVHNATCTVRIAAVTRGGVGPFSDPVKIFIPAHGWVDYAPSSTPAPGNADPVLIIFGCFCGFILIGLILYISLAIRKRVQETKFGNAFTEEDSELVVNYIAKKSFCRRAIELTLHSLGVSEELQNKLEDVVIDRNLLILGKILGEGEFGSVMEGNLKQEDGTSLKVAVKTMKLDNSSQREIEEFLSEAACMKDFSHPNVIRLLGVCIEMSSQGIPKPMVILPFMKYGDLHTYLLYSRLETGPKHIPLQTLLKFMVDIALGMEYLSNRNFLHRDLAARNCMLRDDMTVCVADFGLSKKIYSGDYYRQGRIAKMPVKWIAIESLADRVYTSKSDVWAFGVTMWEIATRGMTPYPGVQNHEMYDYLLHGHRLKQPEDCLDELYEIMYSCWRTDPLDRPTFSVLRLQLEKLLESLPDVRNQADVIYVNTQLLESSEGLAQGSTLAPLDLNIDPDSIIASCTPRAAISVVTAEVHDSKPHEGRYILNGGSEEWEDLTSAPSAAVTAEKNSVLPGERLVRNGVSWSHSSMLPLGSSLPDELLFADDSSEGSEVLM

[6] = target: Proto-oncogene tyrosine-protein kinase Src (Homo sapiens, UniProt P12931); test: Inhibition of wild-type human partial length SRC (L240 to L536 residues) expressed in bacterial expression system using poly [Glu, Try] 4:1 as substrate in presence of [gamma-33P]ATP
Sequence of Proto-oncogene tyrosine-protein kinase Src (P12931 2-536 limits assumed): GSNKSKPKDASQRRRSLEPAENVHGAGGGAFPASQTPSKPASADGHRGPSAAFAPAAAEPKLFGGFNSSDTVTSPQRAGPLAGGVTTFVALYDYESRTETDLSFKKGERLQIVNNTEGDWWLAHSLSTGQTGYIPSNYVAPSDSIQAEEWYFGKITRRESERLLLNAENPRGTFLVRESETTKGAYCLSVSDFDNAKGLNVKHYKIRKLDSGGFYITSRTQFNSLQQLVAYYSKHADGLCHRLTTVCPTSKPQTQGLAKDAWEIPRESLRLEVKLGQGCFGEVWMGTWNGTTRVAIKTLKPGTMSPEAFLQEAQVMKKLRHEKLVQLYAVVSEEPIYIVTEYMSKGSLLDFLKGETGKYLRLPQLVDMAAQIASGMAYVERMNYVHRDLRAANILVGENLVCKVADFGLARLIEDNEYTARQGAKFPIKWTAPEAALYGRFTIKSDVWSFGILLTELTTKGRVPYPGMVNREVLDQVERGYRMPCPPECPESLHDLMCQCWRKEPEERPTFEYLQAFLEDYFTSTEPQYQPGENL

[7] = as §1; type: functional; details: 120 h; summary of the method: as §2
[8] = target: Aurora kinase B (Homo sapiens, UniProt Q96GD4); test: Inhibition of wild-type human partial length AURKB (D25 to A303 residues) expressed in mammalian expression system using poly [Glu, Try] 4:1 as substrate in presence of [gamma-33P]ATP; summary of the method: as §3
Sequence of Aurora kinase B (Q96GD4 whole entry, the tested form may be a part): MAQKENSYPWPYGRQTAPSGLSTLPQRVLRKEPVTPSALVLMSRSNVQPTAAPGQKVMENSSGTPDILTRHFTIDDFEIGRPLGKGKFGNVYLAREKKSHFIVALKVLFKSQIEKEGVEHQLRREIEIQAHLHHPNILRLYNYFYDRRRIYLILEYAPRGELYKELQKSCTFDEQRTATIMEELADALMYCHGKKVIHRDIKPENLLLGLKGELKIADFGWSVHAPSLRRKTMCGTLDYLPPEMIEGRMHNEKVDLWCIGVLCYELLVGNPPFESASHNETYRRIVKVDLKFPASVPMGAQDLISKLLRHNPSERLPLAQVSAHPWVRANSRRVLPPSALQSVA

[9] = target: ALK tyrosine kinase receptor (Homo sapiens, UniProt Q9UM73); test: Inhibition of wild-type human partial length ALK (I1088 to E1409 residues) expressed in mammalian expression system using poly [Glu, Try] 4:1 as substrate in presence of [gamma-33P]ATP; summary of the method: as §3
Sequence of ALK tyrosine kinase receptor (Q9UM73 whole entry, the tested form may be a part): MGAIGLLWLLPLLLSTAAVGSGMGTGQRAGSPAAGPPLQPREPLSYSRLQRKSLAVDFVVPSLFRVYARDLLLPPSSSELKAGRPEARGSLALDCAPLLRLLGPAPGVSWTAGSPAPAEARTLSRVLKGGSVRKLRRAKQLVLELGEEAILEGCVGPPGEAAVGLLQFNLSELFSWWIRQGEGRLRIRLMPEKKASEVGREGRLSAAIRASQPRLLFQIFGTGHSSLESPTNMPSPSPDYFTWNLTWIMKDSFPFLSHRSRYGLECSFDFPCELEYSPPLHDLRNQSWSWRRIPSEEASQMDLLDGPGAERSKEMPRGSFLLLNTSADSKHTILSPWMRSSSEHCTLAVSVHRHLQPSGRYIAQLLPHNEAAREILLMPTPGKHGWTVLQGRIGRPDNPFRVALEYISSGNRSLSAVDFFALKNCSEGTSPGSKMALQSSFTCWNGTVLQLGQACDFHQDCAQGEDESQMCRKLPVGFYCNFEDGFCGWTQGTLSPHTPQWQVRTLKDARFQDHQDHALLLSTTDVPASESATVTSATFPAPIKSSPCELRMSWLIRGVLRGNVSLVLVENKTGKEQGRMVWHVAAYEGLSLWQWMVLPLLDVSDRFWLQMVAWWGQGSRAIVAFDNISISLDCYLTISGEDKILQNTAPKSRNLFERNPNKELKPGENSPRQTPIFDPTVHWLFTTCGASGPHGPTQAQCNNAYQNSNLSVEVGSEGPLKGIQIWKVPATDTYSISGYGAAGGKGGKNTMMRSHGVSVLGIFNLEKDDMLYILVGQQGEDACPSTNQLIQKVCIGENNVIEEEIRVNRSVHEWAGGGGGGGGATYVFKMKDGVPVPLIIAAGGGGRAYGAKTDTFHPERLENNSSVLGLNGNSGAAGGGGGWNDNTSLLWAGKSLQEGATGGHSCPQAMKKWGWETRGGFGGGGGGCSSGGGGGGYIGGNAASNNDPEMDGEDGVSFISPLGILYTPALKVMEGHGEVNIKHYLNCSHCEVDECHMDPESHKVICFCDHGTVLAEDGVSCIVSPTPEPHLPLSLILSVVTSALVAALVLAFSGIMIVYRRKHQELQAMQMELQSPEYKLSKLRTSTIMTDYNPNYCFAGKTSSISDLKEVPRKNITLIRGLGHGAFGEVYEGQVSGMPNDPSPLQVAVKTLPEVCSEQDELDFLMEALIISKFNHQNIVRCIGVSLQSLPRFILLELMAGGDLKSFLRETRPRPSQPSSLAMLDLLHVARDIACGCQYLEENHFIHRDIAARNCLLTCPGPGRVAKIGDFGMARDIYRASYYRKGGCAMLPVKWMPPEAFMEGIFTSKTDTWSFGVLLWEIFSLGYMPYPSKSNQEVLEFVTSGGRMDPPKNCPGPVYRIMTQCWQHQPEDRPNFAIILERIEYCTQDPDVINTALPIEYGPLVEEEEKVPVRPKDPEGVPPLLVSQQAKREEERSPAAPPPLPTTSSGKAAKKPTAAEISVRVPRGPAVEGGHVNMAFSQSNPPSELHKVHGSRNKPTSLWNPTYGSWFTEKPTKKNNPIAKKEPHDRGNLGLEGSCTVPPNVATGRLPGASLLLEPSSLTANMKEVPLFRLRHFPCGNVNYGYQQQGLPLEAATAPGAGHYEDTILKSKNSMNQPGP

[10] = target: Receptor-type tyrosine-protein kinase FLT3 (Homo sapiens, UniProt P36888, ITD); test: Inhibition of human partial length FLT3 ITD mutant expressed in bacterial expression system using poly [Glu, Try] 4:1 as substrate in presence of [gamma-33P]ATP
Summary of the method: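 Recombinant kinase assays were run radiometrically by an outside contract service. Activity was read as 33P incorporation into each kinase's substrate and expressed relative to a DMSO control.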

SMILES	Activity [1]	IC50 [2]	IC50 [3]	IC50 [4]	IC50 [5]	IC50 [6]	EC50 [7]	IC50 [8]	IC50 [9]	IC50 [10]
CNc1ncc2c(-c3ccc(N4CCN(C(=O)C(C)(C)C)CC4)nc3)nn(Cc3cn(Cc4ccccc4)nn3)c2n1	inactive	> 10 µM	> 10 µM	0.76 µM	5.4 µM	> 10 µM				
CNc1ncc2c(-c3ccc(N4CCN(C)CC4)nc3)nn(Cc3cn(Cc4ccccc4)nn3)c2n1	inactive	7.6 µM	> 10 µM	0.38 µM	2 µM	8.3 µM				
CNc1ncc2c(-c3ccc(OC)cc3)nn(CC3OCCO3)c2n1		7.5 µM	> 10 µM	1.3 µM	8.7 µM	7.2 µM	≤ 10 µM			
CCN1CCN(c2ccc(-c3nn(CC4CCCC4)c4nc(NC)ncc34)cn2)CC1		1.9 µM	1.8 µM	0.26 µM	2.5 µM	3.6 µM				
CNc1ncc2c(-c3ccc(N4CCNCC4)nc3)nn(Cc3cn(-c4ccsc4C(=O)OC)nn3)c2n1	Active	> 10 µM	> 10 µM	0.78 µM	8.9 µM	> 10 µM				
CNc1ncc2c(-c3ccc(N4CCN(C)CC4)nc3)nn(CC3CCCC3)c2n1		0.4 µM	0.36 µM	0.07 µM	0.48 µM	0.8 µM		0.17 µM	0.19 µM	0.03 µM
Nc1nc(Nc2ccc3c(c2)CC[C@@H](N2CCCC2)CC3)nn1-c1cc2c(nn1)-c1ccccc1CCC2 [BEMCENTINIB]			1 µM					0.1 µM	0.53 µM	0.006 µM
CNc1ncc2c(-c3ccc(N4CCN(C(=O)C(C)(C)C)CC4)nc3)nn(CC3CCCC3)c2n1		> 10 µM	> 10 µM	7.2 µM	> 10 µM	> 10 µM				
CNc1ncc2c(-c3ccc(N4CCNCC4)nc3)nn(CC3CCCC3)c2n1		0.69 µM	1.1 µM	0.12 µM	0.64 µM	1.1 µM	0.83 µM			
CNc1ncc2c(-c3ccc(N4CCNCC4)nc3)nn(CC3OCCO3)c2n1		4.5 µM	7.5 µM	0.53 µM	6.2 µM	0.89 µM	≤ 10 µM			
CCN1CCN(c2ccc(-c3nn(Cc4cn(Cc5ccccc5)nn4)c4nc(NC)ncc34)cn2)CC1	inactive	7.7 µM	> 10 µM	> 10 µM	> 10 µM	> 10 µM				
CNc1ncc2c(-c3ccc(N4CCNCC4)cc3)nn(Cc3cn(Cc4ccccc4)nn3)c2n1	inactive	> 10 µM	> 10 µM	> 10 µM	> 10 µM	> 10 µM				
